From ChEMBL document CHEMBL1131232, “New azole antifungals. 3. Synthesis and antifungal activity of 3-substituted-4(3H)-quinazolinones” (J Med Chem, 1998) come the findings set out here.

≈ marks a conversion by molar mass, not a printed value.

The test system of data set [1] is Candida albicans. The experiment in a line: Tested in vivo for anti-candida activity in mice model 1 (dose:0.5 mg/kg, fluconazole-treated group). The data set is classed as functional.
In data set [2] the test system is Mus musculus. The data set is described as follows: The compound was tested in vivo for anti-candida activity in mice model 1(dose: 1 mg/kg,fluconazole-treated group). Type of data set: functional.
Data set [3] can be described thus: In vitro antifungal activity against 6 filamentous fungi. The data set is classed as functional. An outline of the steps:
(§1)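 Agar dilution on Kimmig's agar with 0.5% glycerol, using ATCC strains or clinical isolates. Drug stocks were 800 μg/mL in 50% ethanol, tested as 2-fold dilutions from 80 to 0.03 μg/mL. Inocula were 10⁵ cfu/mL. […] Geometric means took >80 as 160 and ≤0.03 as 0.03.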

Data set [4] can be described thus: In vitro for antifungal activity against 10 yeasts. Type of data set: functional. An outline of the steps: as §1
Data set [5] concerns Mus musculus. The experiment in a line: The compound was tested in vivo for anti-candida activity in mice model 1(dose: 1 mg/kg, untreated group). The data set is classed as functional.
For data set [6], the system named is Candida albicans. The experiment in a line: Tested in vivo for anti-candida activity in mice model 1 (dose: 0.5 mg/kg, untreated group). The data set is classed as functional.
Data set [7] concerns Rattus norvegicus. The data set is described as follows: In vivo activity against disseminated aspergillosis (liver) in immunocompromized rat model at a dose of 50 mg/kg, bid, po. Type of data set: functional. An outline of the steps:
(§2)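 Male Sprague–Dawley rats, 10 per group, were immunosuppressed with dexamethasone 21-acetate 1 mg/kg/day po from 4 days before iv infection. Oral dosing in 1% Tween 80 + 0.2% CMC was given 1 and 8 h post-infection, then bid for 6 more days. Vehicle controls were dosed po bid. On day 7, liver homogenate was plated on Sabouraud agar (37 °C, 7 days) and log cfu/g recorded.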

Data set [8] concerns Rattus norvegicus. The experiment in a line: In vivo activity against disseminated aspergillosis (liver) in immunocompromized rat model at a dose of 1 mg/kg, bid, po. Type of data set: functional. An outline of the steps:
as §2

Data set [9] in a line: Half-life in rats after iv administration. Type of data set: ADME, organism-based. As to conditions: rat, in vivo.
In data set [10] the test system is Candida albicans. The experiment in a line: In vivo antifungal activity against murine candidosis model after peroral administration with 1 mg/kg at various time intervals. (percent protection for 100% mortality with untreated group). The data set is classed as functional. As to conditions: route oral. An outline of the steps: (§3)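 Groups of 10 male mice were infected iv with 0.2 mL of C. albicans at 2 to 8×10^7 cfu/mL. Drug was given orally as a suspension in 1% Tween + 0.2% carboxymethylcellulose at 1, 4 and 24 h post-infection; controls got vehicle only. Survival was scored on days 3, 5, 7 and 9. Read-out was % survival on the day all untreated controls died, or on the day all mice given fluconazole at the same dose died.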

The subject of data set [11] is Mus musculus. The data set is described as follows: The compound was tested in vivo for anti-candida activity in mice model 2(dose: 5 mg/kg, untreated group). The data set is classed as functional.
The subject of data set [12] is Oryctolagus cuniculus. The experiment in a line: In vivo antifungal activity against systemic candidosis in rabbit lung at a dose of 12.5 mg/kg, qd, po. Type of data set: functional. An outline of the steps: (§4)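 Groups of 10 male New Zealand rabbits were infected iv with C. albicans (1.2×10^7 cfu/kg). Drug was given orally as a suspension in 1% Tween 80 + 0.2% carboxymethylcellulose 4 h post-infection, then qd for 6 more days; controls got vehicle. On day 7, kidney or lung was homogenized in saline and plated on Sabouraud agar (37 °C, 7 days). Read-out was log cfu/g wet tissue.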

The test system of data set [13] is Mus musculus. The experiment in a line: The compound was tested in vivo for anti-candida activity in mice model 2(dose :5 mg/kg,fluconazole-treated group). Type of data set: functional.
In data set [14] the test system is Mus musculus. The experiment in a line: The compound was tested in vivo for anti-candida activity in mice model 1(dose: 0.5 mg/kg, untreated group). The data set is classed as functional.
Data set [15] deals with Oryctolagus cuniculus. The data set is described as follows: In vivo antifungal activity against systemic candidosis in rabbit kidney at a dose of 2.5 mg/kg, qd, po. Type of data set: functional. An outline of the steps: (§5)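 Male New Zealand rabbits, 10 per group, were infected iv with C. albicans at 1.2×10^7 cfu/kg. Oral dosing in 1% Tween 80 + 0.2% CMC began 4 h post-infection and continued qd for 6 more days; controls received vehicle. On day 7, kidney and lung homogenates in saline (1 mL/g) were plated on Sabouraud agar (37 °C, 7 days); read-out was log cfu/g wet tissue.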

The subject of data set [16] is Oryctolagus cuniculus. The experiment in a line: In vivo antifungal activity against systemic candidosis in rabbit lung at a dose of 0.5 mg/kg, qd, po. Type of data set: functional. An outline of the steps: as §5
For data set [17], the system named is Oryctolagus cuniculus. The data set is described as follows: In vivo antifungal activity against systemic candidosis in rabbit kidney at a dose of 12.5 mg/kg, qd, po. Type of data set: functional. An outline of the steps:
as §4

Data set [18] concerns Rattus norvegicus. The data set is described as follows: In vivo activity against disseminated aspergillosis (liver) in immunocompromized rat model at a dose of 25 mg/kg, bid, po. The data set is classed as functional. An outline of the steps:
as §2

Data set [19] deals with Oryctolagus cuniculus. The experiment in a line: In vivo antifungal activity against systemic candidosis in rabbit kidney at a dose of 0.5 mg/kg, qd, po. The data set is classed as functional. An outline of the steps:
as §5

Data set [20] has as its system Candida albicans. The data set is described as follows: (§6) In vivo antifungal activity against murine candidosis model after peroral administration with 0.5 mg/kg at various time intervals. (percent protection for 100% mortality with untreated group). As to conditions: route oral. Type of data set: functional. An outline of the steps:
as §3

For data set [21], the system named is Candida albicans. The data set is described as follows: In vivo antifungal activity against murine candidosis model after peroral administration with 1 mg/kg at various time intervals. (percent protection for 100% mortality with fluconazole-treated group.). Type of data set: functional. As to conditions: route oral. An outline of the steps:
as §3

The test system of data set [22] is Candida albicans. The data set is described as follows: The compound was tested in vitro for antifungal activity against Candida albicans. Type of data set: functional. An outline of the steps: as §1
Data set [23] has as its system Rattus norvegicus. The experiment in a line: In vivo activity against disseminated aspergillosis (liver) in immunocompromized rat model at a dose of 5 mg/kg, bid, po. The data set is classed as functional. An outline of the steps:
as §2

The test system of data set [24] is Oryctolagus cuniculus. The experiment in a line: In vivo antifungal activity against systemic candidosis in rabbit lung at a dose of 2.5 mg/kg, qd, po. Type of data set: functional. An outline of the steps: as §5
In data set [25] the test system is Mus musculus. The experiment in a line: The compound was tested in vivo for anti-candida activity in mice model 1 (dose :0.5 mg/kg,fluconazole-treated group). Type of data set: functional.
For data set [26], the system named is Mus musculus. The data set is described as follows: In vivo antifungal activity against murine candidosis model after peroral administration with 0.5 mg/Kg at various time intervals. (percent protection for 100% mortality with fluconazole-treated group.). The data set is classed as functional. An outline of the steps:
as §3

The test system of data set [27] is Mus musculus. The experiment in a line: In vivo antifungal activity against murine candidosis model after peroral administration with 0.5 mg/kg at various time intervals. (percent protection for 100% mortality with fluconazole-treated group.). The data set is classed as functional. As to conditions: route oral. An outline of the steps: as §3
Data set [28] deals with Mus musculus. The description is as §6. As to conditions: route oral. The data set is classed as functional. An outline of the steps:
as §3

The subject of data set [29] is Mus musculus. The experiment in a line: In vivo antifungal activity against murine candidosis model after peroral administration with 1 mg/Kg at various time intervals. (percent protection for 100% mortality with untreated group). Type of data set: functional. An outline of the steps:
as §3

Data set [30] relates to Mus musculus. The experiment in a line: In vivo antifungal activity against murine candidosis model after peroral administration with 0.5 mg/Kg at various time intervals. (percent protection for 100% mortality with untreated group). The data set is classed as functional. An outline of the steps: as §3

Usually MIC stands for the lowest concentration found to suppress growth. With `C[C@@H](c1ncncc1F)[C@](O)(Cn1cncn1)c1ccc(F)cc1F` [VORICONAZOLE], the Protection in the data set with Candida albicans [1] came to 0%; with Mus musculus [2] it was 0%; in the data set with Mus musculus [5], 20%; in the data set with Candida albicans [6] it was 0%. Besides, the MIC in data set [3] (read-out: MIC) amounted to 0.5 µg/mL (≈ 1.43 µM); in [4] (read-out: MIC), 0.6 µg/mL (≈ 1.72 µM).

Broadly, the half-life is how long it takes for the measured level to halve. Regarding `C[C@@H](n1cnc2cc(Cl)ccc2c1=O)[C@](O)(Cn1cncn1)c1ccc(F)cc1F` (stereo in doubt; 20) [ALBACONAZOLE], the Log cfu/g with Rattus norvegicus [7] came to 0; in the data set with Rattus norvegicus [8], 1.59; in the data set with Oryctolagus cuniculus [12], 0; with Oryctolagus cuniculus [15], 0.3; with Oryctolagus cuniculus [16] it was 0.39; in the data set with Oryctolagus cuniculus [17], 0.35. Moreover, the Log cfu/g in the data set on Rattus norvegicus [18] came out at 0.48; with Oryctolagus cuniculus [19] it was 0.68; in the data set with Rattus norvegicus [23], 1.22; in the data set on Oryctolagus cuniculus [24], 0.12. In [9], this molecule gave a half-life of 2.9 h. Moreover, the Protection in the data set with Candida albicans [10] stood at 0%; in the data set on Mus musculus [11] it was 90%; in the data set on Mus musculus [13] it was 0%; with Mus musculus [14], 0%; in the data set on Candida albicans [20], 0%; in the data set with Candida albicans [21] it was 0%. The molecule also showed a Protection with Mus musculus [25] of 0%. Also, the MIC in data set [3] was 0.7 µg/mL (≈ 1.62 µM); in data set [4], 0.3 µg/mL (≈ 0.695 µM); in the data set on Candida albicans [22] it was under 0.03 µg/mL.

On to `C[C@@H](n1cnc2cc(Br)ccc2c1=O)[C@](O)(Cn1cncn1)c1ccc(F)cc1F`, for which the Protection in the data set on Mus musculus [26] came out at 0%; in the data set on Candida albicans [10], 30%; with Candida albicans [21], 0%. For the same molecule, the MIC in [3] (read-out: MIC) is 0.8 µg/mL (≈ 1.68 µM); in data set [4] (read-out: MIC), 0.4 µg/mL (≈ 0.84 µM); against Candida albicans [22], under 0.03 µg/mL.

On to `CCC(CC)n1ncn(-c2ccc(N3CCN(c4ccc5c(=O)n([C@H](C)[C@](O)(Cn6cncn6)c6ccc(F)cc6F)cnc5c4)CC3)cc2)c1=O`, for which the Protection is recorded as 0% with Mus musculus [27] and 20% with Mus musculus [28]. The results for the MIC in data set [3] (read-out: MIC) and in data set [4] (read-out: MIC) were over 80 µg/mL and 2.3 µg/mL (≈ 3.24 µM), respectively.

Consider `C[C@@H](n1cnc2cc(N(C)C)ccc2c1=O)[C@](O)(Cn1cncn1)c1ccc(F)cc1F`, for which the values for the MIC in data set [3] (read-out: MIC) and in [4] (read-out: MIC) were 71 µg/mL (≈ 161 µM) and 1.3 µg/mL (≈ 2.95 µM), respectively. Also, the Protection in the data set with Candida albicans [21] and in the data set with Mus musculus [29] was 0% each time.

For the molecule `C[C@@H](n1cnc2cc(F)ccc2c1=O)[C@](O)(Cn1cncn1)c1ccc(F)cc1F`, in data set [9], the half-life was 1.4 h. Also, the Protection with Candida albicans [10], with Candida albicans [21] and with Mus musculus [30] was 0% each time. Moreover, the MIC in data set [3] (read-out: MIC) is 2.5 µg/mL (≈ 6.02 µM); in [4] (read-out: MIC), 0.9 µg/mL (≈ 2.17 µM); against Candida albicans [22], under 0.03 µg/mL.
